The values that follow come from ChEMBL document CHEMBL4024779, “Novel Terminal Bipheny-Based Diapophytoene Desaturases (CrtN) Inhibitors as Anti-MRSA/VISR/LRSA Agents with Reduced hERG Activity” (J Med Chem, 2018).

The structures appear in SMILES notation. Residue numbers refer to the chain shown, from its start. Calls of active or inactive are those of the source. The rule behind the calls is not given here.

One data set concerns the target Cytochrome P450 2C8 (Homo sapiens, UniProt P10632). Kind of data set: Inhibition of CYP2C8 in human liver microsomes using paclitaxel as substrate upto 10 uM after 20 mins in presence of NADPH by LC-MS/MS analysis. The data set is classed as ADME.
Data set [1] is described as follows: AUC (0 to 24 hrs) in Sprague-Dawley rat at 5 mg/kg, iv administered as single dose by LC-MS/MS analysis. In kind it is ADME, organism-based. Set-up: dose 5 mg/kg, time < 24 hr, route intravenous. To be noted: in vivo.
Data set [2] can be described thus: AUC (0 to 24 hrs) in Sprague-Dawley rat at 10 mg/kg, ip administered as single dose by LC-MS/MS analysis. In kind it is ADME, organism-based. On the set-up: dose 10 mg/kg, time < 24 hr, route intraperitoneal. To be noted: in vivo.
Data set [3] in a line: AUC (0 to infinity) in Sprague-Dawley rat at 10 mg/kg, ip administered as single dose by LC-MS/MS analysis. The data set is classed as ADME, organism-based. Set-up: dose 10 mg/kg, time infinity, route intraperitoneal. To be noted: in vivo.
Data set [4] is described as follows: Tmax in Sprague-Dawley rat at 10 mg/kg, ip administered as single dose by LC-MS/MS analysis. The data set is classed as ADME, organism-based. To be noted: in vivo.
The nature of data set [5]: AUC (0 to 24 hrs) in mouse at 2 mg/kg, iv administered as single dose by LC-MS/MS analysis. The data set is classed as ADME, organism-based. On the set-up: dose 2 mg/kg, time < 24 hr, route intravenous. To be noted: in vivo.
Data set [6] can be described thus: AUC (0 to 24 hrs) in mouse at 10 mg/kg, po administered as single dose by LC-MS/MS analysis. To be noted: in vivo. The data set is classed as ADME, organism-based. On the set-up: time < 24 hr, dose 10 mg/kg, route oral.
The nature of data set [7]: Half life in mouse at 2 mg/kg, iv administered as single dose by LC-MS/MS analysis. In kind it is ADME, organism-based. To be noted: in vivo.
The test system of data set [8] is Staphylococcus aureus. Nature of the data set: In vivo anti-virulence activity against methicillin-resistant Staphylococcus aureus LRSA56 infected in BALB/c mouse model assessed as reduction in bacterial load in kidney at 0.1 mg bid for 3.5 days administered intraperitoneally 6 hrs post infection by serial dilution method relative to control. In kind it is functional. On the set-up: scale not given: the % may be the effect or the level left. In outline:
(§1)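 Mice were infected by retro-orbital injection with LRSA56 (5.0 × 10^7 CFU) or LRSA202 (7.0 × 10^7 CFU). Compound was given intraperitoneally 6 h after infection. […] Log10 CFU was counted in kidneys and hearts, with groups compared by two-tailed Mann-Whitney test.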

The subject of data set [9] is Staphylococcus aureus. Kind of data set: In vivo anti-virulence activity against methicillin-resistant Staphylococcus aureus LRSA56 infected in BALB/c mouse model assessed as reduction in bacterial load in heart at 0.1 mg bid for 3.5 days administered intraperitoneally 6 hrs post infection by serial dilution method relative to control. In kind it is functional. Set-up: scale not given: the % may be the effect or the level left. In outline:
as §1

The subject of data set [10] is Staphylococcus aureus. Nature of the data set: In vivo anti-virulence activity against methicillin-resistant Staphylococcus aureus LRSA56 infected in BALB/c mouse model assessed as reduction in bacterial load in heart at 0.1 mg bid for 3.5 days administered intraperitoneally 6 hrs post infection by serial dilution method relative to linezolid. In kind it is functional. On the set-up: scale not given: the % may be the effect or the level left. The procedure, abridged:
as §1

In data set [11] the test system is Staphylococcus aureus. Kind of data set: In vivo anti-virulence activity against Staphylococcus aureus Newman infected in BALB/c mouse model assessed as reduction in bacterial load in kidney at 0.2 mg bid for 3.5 days administered orally 6 hrs post infection by serial dilution method relative to control. The data set is classed as functional. Set-up: scale not given: the % may be the effect or the level left. The procedure, abridged: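 Mice got 3.1 × 10^7 CFU S. aureus Newman by retro-orbital injection. Oral compound was given b.i.d. for 3.5 d, starting 6 h after infection. […] Log10 CFU was counted per kidney and per heart.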

Data set [12] has as its system Rattus norvegicus. Nature of the data set: Toxicity in Sprague-Dawley rat at 60 to 1000 mg/kg, po administered as single dose assessed as abnormal behavior measured during 2 weeks post administration. In kind it is organism-based. To be noted: in vivo, 336 h. In outline:
(§2)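 Rats, 30 in total, randomised into three groups. Each received a single oral dose of 60, 250 or 1000 mg/kg on day 1. Poisoning symptoms, mortality, behaviour, water and food consumption and body weight monitored immediately and over 2 weeks.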

In data set [13] the test system is Rattus norvegicus. Nature of the data set: Toxicity in Sprague-Dawley rat at 60 to 1000 mg/kg, po administered as single dose assessed as changes in food consumption measured during 2 weeks post administration. The data set is classed as organism-based. To be noted: in vivo, 336 h. The procedure, abridged:
as §2

The subject of data set [14] is Staphylococcus aureus. Nature of the data set: In vivo anti-virulence activity against Staphylococcus aureus Mu50 infected in BALB/c mouse model assessed as reduction in bacterial load in kidney at 0.2 mg bid for 3.5 days administered orally 6 hrs post infection by serial dilution method relative to control. The data set is classed as functional, organism-based. In outline: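 Mice were infected by retro-orbital injection with Mu50 (4.6 × 10^9 CFU) or NRS271 (3.5 × 10^8 CFU). Oral compound was given b.i.d. for 3.5 d, starting 6 h after infection. Log10 CFU was counted per kidney and per heart.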

The target of data set [15] is T1, 4,4'-diapophytoene desaturase (4,4'-diaponeurosporene-forming) (Staphylococcus aureus (strain MW2)) (UniProt Q8NUQ6).
T1 sequence (whole entry): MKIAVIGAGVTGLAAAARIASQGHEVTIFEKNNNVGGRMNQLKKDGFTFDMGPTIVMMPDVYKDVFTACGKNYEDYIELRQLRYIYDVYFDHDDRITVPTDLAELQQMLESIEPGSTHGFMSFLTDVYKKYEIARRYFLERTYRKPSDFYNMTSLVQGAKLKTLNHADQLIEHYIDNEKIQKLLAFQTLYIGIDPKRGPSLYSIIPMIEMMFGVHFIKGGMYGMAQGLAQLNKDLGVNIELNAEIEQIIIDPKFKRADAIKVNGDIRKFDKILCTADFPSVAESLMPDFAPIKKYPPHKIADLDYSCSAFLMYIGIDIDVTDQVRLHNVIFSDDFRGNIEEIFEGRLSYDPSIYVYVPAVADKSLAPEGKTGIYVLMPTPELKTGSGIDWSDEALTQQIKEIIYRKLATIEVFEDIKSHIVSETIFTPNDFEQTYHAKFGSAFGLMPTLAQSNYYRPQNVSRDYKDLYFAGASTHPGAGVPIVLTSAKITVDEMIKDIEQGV
To be noted: Staphylococcus aureus subsp. aureus MW2; USA400; 1 uM.

Data set [16] concerns the target T2, 4,4'-diapophytoene desaturase (4,4'-diaponeurosporene-forming) (Staphylococcus aureus (strain Mu50 / ATCC 700699)) (UniProt Q99R76).
T2 sequence (whole entry): T1 sequence (whole entry) with Q500R
To be noted: Staphylococcus aureus subsp. aureus Mu50; 1 uM.

The target in data set [17] is T3, 4,4'-diapophytoene desaturase (4,4'-diaponeurosporene-forming) (Staphylococcus aureus (strain USA300)) (UniProt Q2FDU6).
T3 sequence (whole entry): T1 sequence (whole entry) with Q500R
To be noted: Staphylococcus aureus LAC, 1 uM.

Chain of Cytochrome P450 2C8 (P10632 whole entry): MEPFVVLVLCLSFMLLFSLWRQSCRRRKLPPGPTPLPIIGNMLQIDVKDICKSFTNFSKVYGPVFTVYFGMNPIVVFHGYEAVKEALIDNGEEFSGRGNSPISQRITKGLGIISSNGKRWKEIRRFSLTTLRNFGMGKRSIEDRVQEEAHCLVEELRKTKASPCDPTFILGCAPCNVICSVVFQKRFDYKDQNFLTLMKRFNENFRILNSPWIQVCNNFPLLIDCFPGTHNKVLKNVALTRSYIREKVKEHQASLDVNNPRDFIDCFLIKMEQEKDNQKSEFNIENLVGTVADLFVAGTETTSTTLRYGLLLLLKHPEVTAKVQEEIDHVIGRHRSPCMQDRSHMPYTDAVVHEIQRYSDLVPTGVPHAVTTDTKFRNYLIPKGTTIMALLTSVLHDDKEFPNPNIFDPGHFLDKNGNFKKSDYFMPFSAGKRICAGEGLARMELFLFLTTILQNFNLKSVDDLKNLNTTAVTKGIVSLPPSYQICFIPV

What is called IC50 is the concentration needed to halve the response being measured. For orientation: AUC(0-t) means the area under the concentration-time curve up to a stated or last time point. A word on the AUC(0-inf): it is total exposure, with the tail of the curve extrapolated. Broadly, the Tmax is the time at which the peak concentration occurs. For orientation: half-life means how long it takes for the measured level to halve. In the case of `CN(C/C=C/c1ccc(-c2ccccc2)cc1)Cc1coc2ccccc12.Cl`, the IC50 on Cytochrome P450 2C8 is more than 10 µM. The AUC(0-t) at 24 h in data set [1] is 2.81 µg·h/mL; in data set [2] it was 975 µg·h/mL; in [5], 1.07 µg·h/mL; in data set [6], 4.53 µg·h/mL. In addition, the total exposure AUC(0-inf) in data set [3] worked out at 1090 µg·h/mL. For the same molecule, in [4], the Tmax came to 3 h. Further, the half-life in data set [7] is 2.05 h. The Activity is listed as more than 83% in the data set with Staphylococcus aureus [8]; more than 81.4% with Staphylococcus aureus [9]; more than 71.8% in the data set with Staphylococcus aureus [10]; 90% in the data set with Staphylococcus aureus [11]; “Non-Toxic” with Rattus norvegicus [12]; “Non-Toxic” in the data set with Rattus norvegicus [13]. The outcome in the data set with Staphylococcus aureus [14] was Active. Moreover, the values for the Survival in data set [15], in data set [16] and in [17] were 1%, 0.4% and 2.3%, respectively.
